Test results taken from ChEMBL document CHEMBL1152411, “Antiplasmodial isoflavanones from the roots of Sophora mollis” (J Nat Prod, 2009).

Assays:
CHO = experiment: Cytotoxicity against CHO cells by MTT assay; type: cell-based, Cricetulus griseus
Outline: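 Chinese hamster ovary (CHO) cells; growth and survival measured by MTT assay. Samples run in triplicate on one occasion, with emetine dihydrochloride as reference drug.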

Plasmodium falciparum = experiment: Antiplasmodial activity against chloroquine-sensitive Plasmodium falciparum D10; type: functional, organism-based
Outline: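 Asexual erythrocytic-stage P. falciparum kept in continuous in vitro culture (Trager–Jensen). Activity measured by the parasite lactate dehydrogenase assay, with chloroquine diphosphate as reference drug.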

[1] = Selectivity index, ratio of IC50 for CHO cells to IC50 for chloroquine-sensitive Plasmodium falciparum D10; type: toxicity, cell-based; conditions: hamster; read-out: Ratio IC50
[2] = Plasmodium falciparum, D10, read-out: IC50
[3] = Cricetulus griseus, CHO, read-out: IC50

Structure (SMILES)	IC50 (Plasmodium falciparum; [2]) [µM]	IC50 (Plasmodium falciparum)	IC50 (CHO; cho)	IC50 (CHO; [3]) [µM]	selectivity ratio [1]
O=c1cc(-c2ccc(O)c(O)c2)oc2cc(O)ccc12	19.3	–	–	49.3	3
CC[C@H]1CN2CCc3cc(OC)c(OC)cc3[C@@H]2C[C@@H]1C[C@H]1NCCc2cc(OC)c(OC)cc21 [EMETINE]	–	–	–	0.12	–
O=C(/C=C/c1ccc(O)cc1)c1ccc(O)cc1O [ISOLIQUIRITIGENIN]	32	–	–	45.9	1
COc1c([C@]2(O)COc3c4c(cc(O)c3C2=O)OC(C)(C)CC4)ccc2c1CCC(C)(C)O2 [SOPHONOROL C]	12.9	–	Not Active	–	–
COc1c([C@]2(O)COc3cc(O)cc(O)c3C2=O)ccc2c1C=CC(C)(CO)O2 (stereo not given in full) [SOPHORONOL B]	–	Not Active	Not Active	–	–
COc1c(C2(O)COc3cc(O)cc(O)c3C2=O)ccc2c1C=CC(C)(C)O2 (stereo not given) [SOPHORONOL]	114	–	–	223	2

Now from value to molecule, other results behind:

IC50 (Plasmodium falciparum; [2]) [µM]	IC50 (Plasmodium falciparum)	Structure (SMILES)	IC50 (CHO; cho)	IC50 (CHO; [3]) [µM]	selectivity ratio [1]
17.8	–	O=c1c(-c2ccc(O)cc2)coc2c(O)c(O)ccc12	Not Active	–	–
177	–	Oc1ccc2c(c1)OC[C@@H]1c3cc4c(cc3O[C@H]21)OCO4 [(+)-MAACKIAIN]	Not Active	–	–
494	–	COc1cc2ccc(=O)oc2cc1O [SCOPOLETIN]	Not Active	–	–
106	–	COc1c(O)cc([C@]2(O)COc3cc(O)cc(O)c3C2=O)c(OC)c1CC=C(C)C [SOPHONOROL D]	–	172	2
12.8	–	COc1ccc([C@]2(O)COc3c(CC=C(C)C)c(O)cc(O)c3C2=O)c(OC)c1CC=C(C)C [SOPHONOROL E]	–	169	13
41	–	COc1cc(O)c2c(c1CC=C(C)C)OC[C@@](O)(c1ccc(O)c(CC=C(C)C)c1OC)C2=O [SOPHONOROL F]	–	–	3
–	Not Active	CC1(C)C=Cc2c(ccc([C@]3(O)COc4cc(O)cc(O)c4C3=O)c2O)O1 [SOPHORONOL A]	Not Active	–	–
